Dyrk1A ADPGlo: Dyrk1A (rat) kinase inhibition; actives 0.43% (n = 310,000); AID 504441; ADP-Glo luminescence, NFATc1 peptide; Q63470; inhibition, % at 12.5 µM; in the data active = inhibition above about 50%;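 note: plate controls were vehicle with enzyme for no effect and no enzyme for full effect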
CAL PDZ FP-1: inhibitors of human CAL PDZ peptide binding | Q9HD26 | purified CAL PDZ, TMR-peptide fluorescence polarization, 1 h | inhibition, % at 20 µM | actives 0.02% (n = 330,000);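 active = highest replicate inhibition of at least 40%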;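 note: plate controls were DMSO neutral control wells for no effect and unlabeled competitor peptide control wells for full effect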
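material = purified tagged CAL PDZ domain construct (CerCALP) | buffer or medium = sodium phosphate/NaCl buffer pH 7.4 with TCEP, IgG, Thesit | reagent = TMR-labelled reporter peptide T*-PRC34 bound in PDZ groove | incubation = 1 h room-temperature incubation prior to read | measured by = fluorescence polarization (mP) | evaluation = percent inhibition from loss of millipolarization | control set = unlabelled peptide and DMSO controls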
ARNT-TACC3 inh: disruptors of human ARNT/TACC3 interaction | Q9Y6A5 | AlphaScreen His-ARNT PAS-B/GST-TACC3 binding, luminescence; TACC3 fragment carries E629A point mutation | inhibition, % at 9.99 µM | actives 0.66% (n = 390,000);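 active = mean inhibition of replicates at least 50% and at least half of replicates each reaching 50%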;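 note: 0% = complete ARNT plus TACC3 wells and 100% = ARNT alone without TACC3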
CAL PDZ FP-2: CAL PDZ (human) peptide binding inhibition; purified CAL PDZ, TMR-peptide fluorescence polarization, 1 h; Q9HD26; AID 602252; inhibition, % at 24.9 µM; actives 0.92% (n = 300,000);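 active = mean inhibition of at least 30% with at least half of replicates also reaching 30%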;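 note: 0% = DMSO neutral control and 100% = excess unlabeled competitor peptide PRC23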
* hit, by the source's call; . = not tested or not shown; + = active, no number. Most compounds without a hit are left out; they make up all but 1.4% or so of the library.

SMILES	Dyrk1A ADPGlo	CAL PDZ FP-1	ARNT-TACC3 inh	CAL PDZ FP-2
Cc1ccccc1C(=O)OC(C)CN1CCN(C)CC1 (configuration not stated)	0	9	-4	116*
Cc1cccc(NS(=O)(=O)c2ccc(C(=O)NCC3(N4CCCCC4)CCCCC3)cc2)c1C	5	-4	-10	-2
CC(C)(C)[S@](=O)N1Cc2cc(C(=O)NC3CCCCC3)nc(-c3cccc(Br)c3)c2[C@@H]1CCO	.	.	-2	.
CCOC(=O)N1CCN(c2c(NCc3cccs3)c(=O)c2=O)CC1	-1	-1	3	.
O=C(NN1C(=O)/C(=C/c2cccc(O)c2)SC1=S)c1ccccc1O	.	-2	25	6
Cc1[nH]c(=O)[nH]c(=O)c1/C=N/NC(=O)[C@H](C)N	-1	-2	47*	-3
COc1ccc(CC(=O)Nc2ccc(F)c(S(=O)(=O)N3CCOCC3)c2)cc1	2	-1	5	.
C[C@H]1CN([C@@H](C)CO)S(=O)(=O)c2ccc(C#CC3(O)CCCC3)cc2O[C@H]1CN(C)C(=O)Cc1ccccc1	.	.	2	.
COc1ccc(S(=O)(=O)Nc2ccc3c(c2)C(=O)N([C@H](C)CO)C[C@H](C)[C@H](CN(C)S(C)(=O)=O)OCCCC[C@H](C)O3)cc1	.	.	14	.
CCOC(=O)CSc1nnc(CNC(=O)c2cccc(C)c2)n1C	3	4	10	76*
O=C1CSC(=S)N1N=Cc1c(O)ccc2ccccc12	42	-1	68*	2
CC(C)N(Cc1ccccc1)C(=O)COC(=O)c1cnc(Cl)c(Cl)c1	2	0	0	42*
Cc1c(NC(=S)N/N=C\c2ccccc2O)c(=O)n(-c2ccccc2)n1C	5	-2	66*	0
COc1cc(/C=N/N2C(=O)CSC2=S)cc(Br)c1O	-4	-9	21	53*
C/C(=N\NC(=O)c1c[nH]c2ccccc12)c1ccccn1	.	8	77*	-11
c1ccc(-c2nnc(-c3ccccn3)nc2NC2CCCCC2)cc1	6	-4	.	2
O=C(O)c1ccccc1CSc1nnnn1-c1ccccc1	0	.	6	81*
c1cc2c(cc1Cn1cnnn1)OCO2	8	-2	-4	62*
CCc1nc2ccccc2n1CC(O)COCC1CC=CCC1 (configuration not stated)	2	0	-1	43*
CN1C(=O)c2cc(NC(=O)c3cccc(C(F)(F)F)c3)ccc2OC[C@@H]2O[C@H](CC(=O)NCCN3CCCC3)CC[C@@H]21	.	.	-3	.
COc1ccc(C2=NN(S(=O)(=O)c3ccccc3)C(c3ccccc3)C2)cc1 (configuration not stated)	0	-2	2	1
Cc1noc(C)c1S(=O)(=O)Nc1ccc2c(c1)C(=O)N([C@@H](C)CO)C[C@@H](C)[C@H](CN(C)C(=O)CCC(F)(F)F)OCCCC[C@H](C)O2	.	.	-3	.
Cc1cccc(C)c1NC(=O)Cn1nnnc1N	-1	8	-1	66*
COc1ccc(OC)c(NC(=O)C2CCCN(S(=O)(=O)c3c(C)noc3C)C2)c1 (configuration not stated)	-2	.	1	-4
Cc1ccc(S(=O)(=O)N(C)C[C@H]2OCCCC[C@H](C)Oc3ccc(NC(=O)Cc4ccccc4)cc3C(=O)N([C@H](C)CO)C[C@@H]2C)cc1	.	.	26	.
SMILES	Dyrk1A ADPGlo	CAL PDZ FP-1	ARNT-TACC3 inh	CAL PDZ FP-2
COC(=O)C[C@@H]1CC[C@@H]2[C@H](COc3ccc(NC(=O)Nc4ccc(C#N)cc4)cc3C(=O)N2C)O1	.	.	-16	.
Cc1cc(C(=O)COC(=O)c2ccc(N)c([N+](=O)[O-])c2)c(C)n1-c1ccc2c(c1)OCO2	0	-2	9	-5
O=[N+]([O-])c1ccc(NC(c2ccccc2)c2ccc3cccnc3c2O)cc1 (configuration not stated)	-3	2	-9	91*
C[C@@H](NC(=O)C[C@H]1C=C[C@@H](NC(=O)Nc2ccc3c(c2)OCO3)[C@@H](CO)O1)c1ccccc1	.	.	-6	.
Cc1ccc(S(=O)(=O)N(C)C[C@@H]2Oc3c(NC(=O)Nc4ccccc4)cccc3C(=O)N([C@H](C)CO)C[C@@H]2C)cc1	.	.	-3	.
OCC1(CCOc2ccccc2)CCN(Cc2cccn2-c2ncccn2)CC1	3	-1	2	56*
O=C(COC(=O)c1ccc2c(c1)S(=O)(=O)c1ccccc1C2=O)NC1CC1	-7	-3	-4	.
c1ccc(-c2nc3ccccn3c2NC2CCCC2)nc1	2	0	64*	0
C[C@@H]1CCCCO[C@@H](CN(C)Cc2ccncc2)[C@H](C)CN([C@H](C)CO)C(=O)c2cc(NC(=O)Nc3ccc4c(c3)OCO4)ccc2O1	.	.	4	.
O=C(NC(=S)NC1CCCCC1)c1ccc(F)cc1	0	-1	4	44*
O=C(NCc1cccnc1)c1ccc(Cn2c(=S)[nH]c3ccc(Br)cc3c2=O)cc1	-2	23	-6	+
CCC(=O)N(C)C[C@@H]1Oc2ncc(-c3ccc(C)cc3)cc2C(=O)N([C@H](C)CO)C[C@H]1C	.	.	-26	.
COc1ccc(CC(=O)NCC2CCCN(Cc3ccc(OC(F)(F)F)cc3)C2)cc1 (configuration not stated)	7	-4	-4	63*
O=C(c1ccc(OC2CCN(C/C=C/c3ccccc3)CC2)cc1)N1CCCCC1	1	13	4	37*
COCC(=O)Nc1ccc2c(c1)C(=O)N(C)C[C@@H](OC)[C@H](C)CN(Cc1cccc(F)c1)[C@@H](C)CO2	.	.	-6	.
CC1(C)Oc2ccc3ccc(=O)oc3c2/C(=C/NNC(N)=S)C1=O	19	1	75*	-6
CCOc1ccc(/C=N/Nc2ccccn2)cc1OC	.	-1	10	30
C[C@@H]1CCCCO[C@H](CN(C)C(=O)Cc2ccccc2)[C@H](C)CN([C@@H](C)CO)C(=O)c2cc(NC(=O)c3ccccc3)ccc2O1	.	.	-8	.
CCn1ccnc1CN(C)C(=O)C1CCC(=O)N(CCc2cccc(F)c2)C1 (configuration not stated)	3	-1	3	2
O=C1C(Cl)=C(NCCN2CCOCC2)C(=O)c2ccccc21	14	0	66*	0
COc1ccc(OC)c(C2=NS(=O)(=O)N(C)C(C(=O)Nc3ccc(C(C)=O)cc3)=C2)c1	0	0	-1	54*
Fc1ccc(-c2nn3c(C4COc5ccccc5O4)nnc3s2)cc1 (configuration not stated)	-2	-2	-1	-5
COCCNc1oc(/C=C/c2ccccc2)nc1C#N	-2	-1	-12	-4
CC(=O)Nc1ccc(S(=O)(=O)Nc2nc3ccccc3nc2Nc2ccc(C(=O)O)c(O)c2)cc1	8	1	40*	-1
CCN(CC(=O)Nc1c(F)cccc1F)C(=O)Cn1[nH]c(=O)c2ccccc2c1=O	4	0	-5	78*
CS(=O)(=O)Nc1ccc2c(c1)[C@@H]1C[C@@H](CC(=O)N3CCCCC3)O[C@@H](CO)[C@@H]1O2	.	.	-9	.
O=C(CNc1cccc(S(=O)(=O)N2CCCCCC2)c1)Nc1cccc([N+](=O)[O-])c1	3	0	50*	5
COc1ccc(NC(=O)N(C)C[C@H]2Oc3c(NC(=O)Nc4ccc(F)cc4)cccc3C(=O)N([C@H](C)CO)C[C@H]2C)cc1	.	.	-2	.
O=C(N/N=C/c1cc(Cl)cc([N+](=O)[O-])c1O)c1cccc(S(=O)(=O)N2CCOCC2)c1	-2	0	71*	-2
Cc1ccc(C)c(-n2c(SCC(=O)N3CCCC3)nnc2-c2ccccn2)c1	1	0	46*	.

Compound activity (PubChem)
